Legend:
[1] = molecular target: T1, Prostaglandin E2 receptor EP2 subtype (Rattus norvegicus, UniProt Q62928); assay: Inhibition of rat EP2 receptor expressed in HEK293 cells; type: cell-based
In short: (§1)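 Rat EP₂ or rat EP₄ receptor stably transfected into HEK-293 cells. Membranes were prepared from these cells for the receptor binding assay.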

[2] = molecular target: T2, Prostaglandin E2 receptor EP4 subtype (Rattus norvegicus, UniProt P43114); assay: Inhibition of rat EP4 receptor expressed in HEK293 cells; type: cell-based; in short: as §1
[3] = molecular target: T1, Prostaglandin E2 receptor EP2 subtype; assay: Agonist activity against rat EP2 receptor expressed in HEK293 cells assessed as stimulation of cAMP release; type: functional, cell-based
[4] = Half life in Sprague-Dawley rat at 1 mg/kg, iv; type: ADME, organism-based; parameters: dose 1 mg/kg, route intravenous; settings: in vivo
In short: (§2)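 Male Sprague–Dawley rats were given a single i.v. dose of 1 mg/kg. Half-life, clearance and steady-state volume of distribution were derived from the plasma pharmacokinetic profile.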

[5] = Clearance in Sprague-Dawley rat at 1 mg/kg, iv; type: ADME, organism-based; parameters: dose 1 mg/kg, route intravenous; settings: in vivo; in short: as §2
[6] = Volume of distribution at steady state in Sprague-Dawley rat at 1 mg/kg, iv; type: ADME, organism-based; parameters: dose 1 mg/kg, route intravenous; settings: in vivo, read-out: Vdss; in short: as §2
Rattus norvegicus [7] = assay: Induction of bone formation in rat assessed as total bone area at 1 mg/kg by peripheral quantitative computerized tomography
Rattus norvegicus [8] = assay: Induction of bone formation in rat assessed as total bone area at 3 mg/kg by peripheral quantitative computerized tomography
Rattus norvegicus [9] = assay: Induction of bone formation in rat assessed as total bone area at 0.3 mg/kg by peripheral quantitative computerized tomography
Rattus norvegicus [10] = assay: Induction of bone formation in rat assessed as bone mineral content at 1 mg/kg by peripheral quantitative computerized tomography
Rattus norvegicus [11] = assay: Induction of bone formation in rat assessed as bone mineral density at 1 mg/kg by peripheral quantitative computerized tomography
Rattus norvegicus [12] = assay: Induction of bone formation in rat assessed as bone mineral content at 3 mg/kg by peripheral quantitative computerized tomography
Rattus norvegicus [13] = assay: Induction of bone formation in rat assessed as bone mineral density at 3 mg/kg by peripheral quantitative computerized tomography
Rattus norvegicus [14] = assay: Induction of bone formation in rat assessed as bone mineral content at 0.3 mg/kg by peripheral quantitative computerized tomography
Rattus norvegicus [15] = assay: Induction of bone formation in rat assessed as bone mineral density at 0.3 mg/kg by peripheral quantitative computerized tomography
[16] = molecular target: T2, Prostaglandin E2 receptor EP4 subtype; assay: Agonist activity against rat EP4 receptor expressed in HEK293 cells assessed as stimulation of cAMP release; type: functional, cell-based

T2 sequence (P43114 whole entry): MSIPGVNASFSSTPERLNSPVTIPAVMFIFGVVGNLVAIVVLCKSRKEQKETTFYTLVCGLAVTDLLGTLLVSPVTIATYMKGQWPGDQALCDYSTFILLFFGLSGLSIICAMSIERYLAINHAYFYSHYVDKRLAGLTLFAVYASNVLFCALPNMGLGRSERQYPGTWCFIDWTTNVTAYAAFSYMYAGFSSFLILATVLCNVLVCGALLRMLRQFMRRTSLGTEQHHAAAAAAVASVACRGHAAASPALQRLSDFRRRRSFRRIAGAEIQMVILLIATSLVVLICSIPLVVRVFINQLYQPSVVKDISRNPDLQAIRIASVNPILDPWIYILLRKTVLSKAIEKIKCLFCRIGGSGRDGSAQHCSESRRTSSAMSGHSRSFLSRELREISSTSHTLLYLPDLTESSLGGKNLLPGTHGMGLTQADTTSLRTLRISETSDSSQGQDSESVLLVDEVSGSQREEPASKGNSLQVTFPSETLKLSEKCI
T1 sequence (Q62928 whole entry): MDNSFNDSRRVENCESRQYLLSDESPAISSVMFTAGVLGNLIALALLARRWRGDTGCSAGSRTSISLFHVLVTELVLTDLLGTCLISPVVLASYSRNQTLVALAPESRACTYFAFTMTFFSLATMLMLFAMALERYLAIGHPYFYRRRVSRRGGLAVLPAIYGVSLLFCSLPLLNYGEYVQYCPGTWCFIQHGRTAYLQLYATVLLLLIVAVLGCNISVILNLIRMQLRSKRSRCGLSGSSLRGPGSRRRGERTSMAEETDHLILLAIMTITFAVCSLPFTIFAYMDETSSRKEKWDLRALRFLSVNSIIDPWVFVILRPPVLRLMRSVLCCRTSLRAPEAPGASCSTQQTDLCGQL

SMILES	IC50 [1]	IC50 [2]	EC50 [3]	also measured
CCCCc1ccc(CN(CCc2ccc(CC(=O)O)cc2)S(C)(=O)=O)cc1	0.833 µM	> 3.2 µM	0.413 µM	
CCCCc1ccc(CN(Cc2ccccc2OCC(=O)O)S(C)(=O)=O)cc1	> 3.2 µM	> 3.2 µM		
CCCCCC(O)CCCN(CCCCCC(=O)O)S(C)(=O)=O (centres undefined)	0.91 µM			
CCCCCC(O)c1ccc(CN(CCCCCCC(=O)O)S(C)(=O)=O)cc1 (centres undefined)	0.093 µM	> 3.2 µM	0.044 µM	
CCCCCC(=O)c1ccc(CN(CCCCCCC(=O)O)S(C)(=O)=O)cc1	0.636 µM	> 3.2 µM	0.887 µM	
CCCCc1ccc(CN(CCCCOCC(=O)O)S(C)(=O)=O)cc1	0.701 µM	> 3.2 µM	0.407 µM	
CCCCCC(O)CCCN(CCCCCCC(=O)O)S(C)(=O)=O (centres undefined)	0.225 µM	2.53 µM	0.134 µM	
CCCCc1ccc(CN(c2cccc(CCC(=O)O)c2)S(C)(=O)=O)cc1	> 3.2 µM	> 3.2 µM		
CCCCc1ccc(CN(CCCOc2cccc(C(=O)O)c2)S(C)(=O)=O)cc1	3.13 µM	> 3.2 µM		
CS(=O)(=O)N(CCCCCCC(=O)O)Cc1ccc(-c2ccccc2)cc1	0.289 µM	> 3.2 µM	0.457 µM	
CCCCc1ccc(CN(c2ccc(CCCC(=O)O)cc2)S(C)(=O)=O)cc1	0.654 µM	> 3.2 µM	0.587 µM	
CC(C)(C)c1ccc(CN(Cc2cccc(OCC(=O)O)c2)S(C)(=O)=O)cc1	0.792 µM	> 3.2 µM	0.203 µM	
CC(C)(C)c1ccc(CN(Cc2cccc(CCC(=O)O)c2)S(=O)(=O)c2ccccn2)cc1	0.052 µM	> 3.2 µM	0.0023 µM	
CC(C)(C)c1ccc(CN(Cc2cccc(CCC(=O)O)c2)S(C)(=O)=O)cc1	0.379 µM	> 3.2 µM	0.048 µM	
CC(C)(C)c1ccc(CN(Cc2cccc(OCC(=O)O)c2)S(=O)(=O)c2cccnc2)cc1	0.05 µM	> 3.2 µM	0.0003 µM	half-life [4]: 19.8 min; clearance [5]: 56 mL/min/kg; Vd [6]: 0.49 L/kg; Activity (Rattus norvegicus [7]): 4.4%; Activity (Rattus norvegicus [8]): 20.6%; Activity (Rattus norvegicus [9]): -4.7%; Activity (Rattus norvegicus [10]): 26.3%; Activity (Rattus norvegicus [11]): 20.7%; Activity (Rattus norvegicus [12]): 53.5%; Activity (Rattus norvegicus [13]): 27.5%; Activity (Rattus norvegicus [14]): 2.5%; Activity (Rattus norvegicus [15]): 7.5%
CCCCCC(O)CCCN(CCCCC(=O)O)S(C)(=O)=O (centres undefined)	> 3.2 µM			
CCCCC[C@H](O)/C=C/[C@H]1[C@H](O)CC(=O)[C@@H]1C/C=C\CCCC(=O)O [DINOPROSTONE]		0.0021 µM		EC50 [16]: 0.0007 µM

The next lines start with results.

IC50 [1]	IC50 [2]	EC50 [3]	SMILES	also measured
0.27 µM	> 3.2 µM	0.0344 µM	CCCCc1ccc(CN(Cc2cccc(CCC(=O)O)c2)S(C)(=O)=O)cc1	
0.502 µM	> 3.2 µM	0.423 µM	CCCCC(O)c1ccc(CN(CCCCCCC(=O)O)S(C)(=O)=O)cc1 (centres undefined)	
> 3.2 µM	> 3.2 µM		CC(C)(C)c1ccc(CN(Cc2cccc(CCC(=O)O)c2)S(=O)(=O)c2ccc(Cl)cc2)cc1	
0.16 µM	> 3.2 µM	0.094 µM	CCCCc1ccc(CN(CCCCCCC(=O)O)S(C)(=O)=O)cc1	
2.5 µM	> 3.2 µM		CC(C)CC(O)CCCN(CCCCCCC(=O)O)S(C)(=O)=O (centres undefined)	
0.278 µM	> 3.2 µM	0.0002 µM	CC(C)(C)c1ccc(CN(Cc2cccc(CCC(=O)O)c2)S(=O)(=O)c2ccccc2)cc1	
0.59 µM	2.47 µM		CC(C)(C)c1ccc(CN(CCCCCCC(=O)O)S(C)(=O)=O)cc1	
0.494 µM	> 3.2 µM	0.103 µM	CCCCc1ccc(CN(c2ccccc2CCCC(=O)O)S(C)(=O)=O)cc1	
0.063 µM	> 3.2 µM	0.0011 µM	CC(C)(C)c1ccc(CN(Cc2cccc(CCC(=O)O)c2)S(=O)(=O)c2nccs2)cc1	
